# ChEMBL document CHEMBL5058577, “EUbOPEN Chemogenomics Library 2 (Multiplex)” (2022)
# Tested on: HEK-293T
# Assay: Multiplex assay against HEK293T
# Format: toxicity, cell-based
# Details: human
# Summary of the method: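 Phenotypes for tubulin, mitochondrial mass and membrane permeability are expressed as per cents of healthy-nucleus cells. Cells were stained live at seeding with Hoechst33342, BioTracker Green Microtubule Cytoskeleton Dye, MitoTracker Red and Annexin V Alexa Fluor 680, then imaged after compound addition on a CQ1 microscope at 37°C and 5% CO2. Machine-learning gating in CellPathfinder separated Hoechst high-intensity objects from normal cells, divided normal cells by nuclear state (healthy, pyknosed, fragmented) and divided pyknosed cells into mitotic or apoptotic.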
# [1] = 12 h, 1 µM, compound concentration 1 uM, replicate 1
# [2] = 12 h, 1 µM, compound concentration 1 uM, replicate 2
# [3] = 12 h, 10 µM, compound concentration 10 uM, replicate 1
# [4] = 12 h, 10 µM, compound concentration 10 uM, replicate 2
# [5] = 24 h, 1 µM, compound concentration 1 uM, replicate 1
# [6] = 24 h, 1 µM, compound concentration 1 uM, replicate 2
# [7] = 24 h, 10 µM, compound concentration 10 uM, replicate 1
# [8] = 24 h, 10 µM, compound concentration 10 uM, replicate 2
# [9] = 48 h, 1 µM, compound concentration 1 uM, replicate 1
# [10] = 48 h, 1 µM, compound concentration 1 uM, replicate 2
# [11] = 48 h, 10 µM, compound concentration 10 uM, replicate 1
# [12] = 48 h, 10 µM, compound concentration 10 uM, replicate 2
smiles,measurement,setting,value
Cc1ccc(F)cc1C(=O)Nc1ccc(C(=O)N2Cc3cccn3Cc3ccccc32)c(Cl)c1 [LIXIVAPTAN],Population Apoptotic (%),[1],36%
same,Population Fragmented Nuclei (%),[1],5%
same,Population Healthy Nuclei (%),[1],83%
same,Population Hoechst High Intensity Objects (%),[1],7%
same,Population Membrane Permeable-Phenotype (%),[1],0%
same,Population Mitochondria Different-Phenotype (%),[1],45%
same,Population Mitotic Cells (%),[1],63%
same,Population Normal (%),[1],92%
same,Population Pyknosed Nuclei (%),[1],10%
same,Population Tubulin-Different-Phenotype (%),[1],38%
same,Total Cell Count,[1],486
same,Population Apoptotic (%),[2],40%
same,Population Fragmented Nuclei (%),[2],6%
same,Population Healthy Nuclei (%),[2],74%
same,Population Hoechst High Intensity Objects (%),[2],5%
same,Population Mitochondria Different-Phenotype (%),[2],57%
same,Population Mitotic Cells (%),[2],60%
same,Population Normal (%),[2],94%
same,Population Pyknosed Nuclei (%),[2],19%
same,Population Tubulin-Different-Phenotype (%),[2],32%
same,Total Cell Count,[2],335
same,Population Apoptotic (%),[3],46%
same,Population Fragmented Nuclei (%),[3],6%
same,Population Healthy Nuclei (%),[3],70%
same,Population Hoechst High Intensity Objects (%),[3],10%
same,Population Membrane Permeable-Phenotype (%),[3],0%
same,Population Mitochondria Different-Phenotype (%),[3],75%
same,Population Mitotic Cells (%),[3],53%
same,Population Normal (%),[3],89%
same,Population Pyknosed Nuclei (%),[3],22%
same,Population Tubulin-Different-Phenotype (%),[3],78%
same,Total Cell Count,[3],339
same,Population Apoptotic (%),[4],50%
same,Population Healthy Nuclei (%),[4],67%
same,Population Hoechst High Intensity Objects (%),[4],6%
same,Population Membrane Permeable-Phenotype (%),[4],1%
same,Population Mitochondria Different-Phenotype (%),[4],81%
same,Population Mitotic Cells (%),[4],50%
same,Population Normal (%),[4],93%
same,Population Pyknosed Nuclei (%),[4],25%
same,Population Tubulin-Different-Phenotype (%),[4],67%
same,Total Cell Count,[4],357
same,Population Apoptotic (%),[5],30%
same,Population Fragmented Nuclei (%),[5],9%
same,Population Healthy Nuclei (%),[5],77%
same,Population Hoechst High Intensity Objects (%),[5],5%
same,Population Membrane Permeable-Phenotype (%),[5],0%
same,Population Mitochondria Different-Phenotype (%),[5],30%
same,Population Mitotic Cells (%),[5],69%
same,Population Normal (%),[5],94%
same,Population Pyknosed Nuclei (%),[5],13%
same,Population Tubulin-Different-Phenotype (%),[5],24%
same,Total Cell Count,[5],595
same,Population Apoptotic (%),[6],36%
same,Population Fragmented Nuclei (%),[6],10%
same,Population Healthy Nuclei (%),[6],76%
same,Population Hoechst High Intensity Objects (%),[6],7%
same,Population Mitochondria Different-Phenotype (%),[6],42%
same,Population Mitotic Cells (%),[6],63%
same,Population Normal (%),[6],92%
same,Population Tubulin-Different-Phenotype (%),[6],22%
same,Total Cell Count,[6],423
same,Population Apoptotic (%),[7],37%
same,Population Fragmented Nuclei (%),[7],5%
same,Population Healthy Nuclei (%),[7],69%
same,Population Hoechst High Intensity Objects (%),[7],7%
same,Population Membrane Permeable-Phenotype (%),[7],0%
same,Population Mitochondria Different-Phenotype (%),[7],74%
same,Population Mitotic Cells (%),[7],62%
same,Population Normal (%),[7],92%
same,Population Pyknosed Nuclei (%),[7],24%
same,Population Tubulin-Different-Phenotype (%),[7],71%
same,Total Cell Count,[7],392
same,Population Apoptotic (%),[8],58%
same,Population Fragmented Nuclei (%),[8],8%
same,Population Healthy Nuclei (%),[8],72%
same,Population Hoechst High Intensity Objects (%),[8],6%
same,Population Mitochondria Different-Phenotype (%),[8],78%
same,Population Mitotic Cells (%),[8],41%
same,Population Normal (%),[8],93%
same,Population Pyknosed Nuclei (%),[8],19%
same,Population Tubulin-Different-Phenotype (%),[8],69%
same,Total Cell Count,[8],401
same,Population Apoptotic (%),[9],22%
same,Population Fragmented Nuclei (%),[9],12%
same,Population Healthy Nuclei (%),[9],80%
same,Population Hoechst High Intensity Objects (%),[9],2%
same,Population Membrane Permeable-Phenotype (%),[9],0%
same,Population Mitochondria Different-Phenotype (%),[9],19%
same,Population Mitotic Cells (%),[9],77%
same,Population Normal (%),[9],97%
same,Population Pyknosed Nuclei (%),[9],6%
same,Population Tubulin-Different-Phenotype (%),[9],17%
same,Total Cell Count,[9],995
same,Population Apoptotic (%),[10],17%
same,Population Hoechst High Intensity Objects (%),[10],4%
same,Population Mitochondria Different-Phenotype (%),[10],24%
same,Population Mitotic Cells (%),[10],82%
same,Population Normal (%),[10],95%
same,Population Pyknosed Nuclei (%),[10],7%
same,Population Tubulin-Different-Phenotype (%),[10],21%
same,Total Cell Count,[10],643
same,Population Apoptotic (%),[11],43%
same,Population Fragmented Nuclei (%),[11],9%
same,Population Healthy Nuclei (%),[11],74%
same,Population Hoechst High Intensity Objects (%),[11],7%
same,Population Membrane Permeable-Phenotype (%),[11],0%
same,Population Mitochondria Different-Phenotype (%),[11],72%
same,Population Mitotic Cells (%),[11],56%
same,Population Normal (%),[11],92%
same,Population Pyknosed Nuclei (%),[11],16%
same,Population Tubulin-Different-Phenotype (%),[11],69%
same,Total Cell Count,[11],489
same,Population Apoptotic (%),[12],46%
same,Population Fragmented Nuclei (%),[12],11%
same,Population Hoechst High Intensity Objects (%),[12],8%
same,Population Mitochondria Different-Phenotype (%),[12],71%
same,Population Mitotic Cells (%),[12],53%
same,Population Normal (%),[12],91%
same,Population Pyknosed Nuclei (%),[12],14%
same,Population Tubulin-Different-Phenotype (%),[12],59%
same,Total Cell Count,[12],437
